Measured values published in ChEMBL document CHEMBL1141221, “Diketo acid pharmacophore. 2. Discovery of structurally diverse inhibitors of HIV-1 integrase” (J Med Chem, 2005).

Legend:
[1] = target: T1, Human immunodeficiency virus type 1 integrase (Human immunodeficiency virus 1, UniProt Q7ZJM1); experiment: Inhibition of strand transfer catalytic activity HIV1 integrase
How it was run: (§1)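 Wild-type HIV-1 IN (200 nM final) preincubated with inhibitor for 30 min at 30 °C. Buffer: 25 mM MOPS pH 7.2, 7.5 mM MnCl2, 50 mM NaCl, 10% DMSO, BSA and reducing agents. Reactions were quenched with formamide dye. IC50 was taken from log concentration versus percent inhibition.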

[2] = target: T1, Human immunodeficiency virus type 1 integrase; experiment: Inhibition of 3'-processing catalytic activity HIV1 integrase; how it was run: as §1
CEM-SS = experiment: Cytotoxicity against human T cell line CEM-SS; format: functional
How it was run: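 Uninfected CEM-SS cells were exposed to serial compound dilutions on the same plate as the antiviral test, at 37 °C with 5% CO2 for 6 days. Viability was measured by XTT (0.2 mg/mL, 4 h) absorbance at 450 nm.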

[3] = tested on: Human immunodeficiency virus 1; experiment: Antiviral activity in human T cell line CEM-SS infected with HIV1; format: functional, organism-based
How it was run: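 CEM-SS cells at 5×10^3/well were infected with HIV-1 RF (MOI 0.3), and serial compound dilutions were added immediately. Cells were kept at 37 °C with 5% CO2 for 6 days. Viability was read by XTT (0.2 mg/mL, 4 h) absorbance at 450 nm.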

T1 sequence (Q7ZJM1 whole entry): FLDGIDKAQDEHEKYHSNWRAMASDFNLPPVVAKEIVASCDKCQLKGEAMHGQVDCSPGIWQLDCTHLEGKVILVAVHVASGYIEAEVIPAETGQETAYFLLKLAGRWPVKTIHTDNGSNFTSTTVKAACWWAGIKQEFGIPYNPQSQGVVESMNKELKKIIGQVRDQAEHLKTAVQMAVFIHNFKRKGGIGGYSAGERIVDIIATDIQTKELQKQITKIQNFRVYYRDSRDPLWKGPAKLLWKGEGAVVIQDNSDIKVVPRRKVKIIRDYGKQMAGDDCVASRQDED

Cc1ccc(C(=O)C2=C(O)C(=O)N(CCCc3c[nH]cn3)C2c2ccc(Cl)cc2)cc1 (configuration not stated)
IC50 [1]: 67 µM | IC50 [2]: 93 µM

O=C(CSc1nc2ccccc2n1Cc1ccccc1)N/N=C/c1cc(Br)ccc1O
IC50 [1]: 51 µM | IC50 [2]: 60 µM | CC50 (CEM-SS): Toxic

COc1ccc(N(CC(=O)N/N=C/c2c(O)ccc3ccccc23)S(C)(=O)=O)cc1Cl
IC50 [1]: 59 µM | IC50 [2]: 95 µM

O=C(c1ccccc1)c1cc(Br)ccc1NC(=O)c1nc[nH]c1C(=O)O
IC50 [1]: 17 µM | IC50 [2]: 16 µM

CCOC(=O)CCc1cc(C(=O)OCC)c(CCC(=O)OCC)cc1C(=O)OCC
IC50 [1]: 94 µM | IC50 [2]: > 100 µM

Oc1ccccc1/C=N/CC(O)C/N=C/c1ccccc1O
IC50 [1]: 61 µM | IC50 [2]: 97 µM

O=C(/C=C/c1ccc(Cl)cc1)Nc1ccc(NC(=O)c2ccco2)cc1
IC50 [1]: 91 µM | IC50 [2]: 90 µM

O=C(CSc1nc(CSc2ccc(Cl)cc2)cc(=O)[nH]1)Nc1ccc(Cl)cc1Cl
IC50 [1]: 24 µM | IC50 [2]: 34 µM

O=C(/C=C(\O)c1ccc(Cl)cc1)C(=O)/N=N/c1c(O)[nH]c2ccc(Br)cc12
IC50 [1]: 28 µM | IC50 [2]: 42 µM | CC50 (CEM-SS): Toxic

O=C(O)c1cc(NC(=O)c2cccc3ccccc23)c(C(=O)O)cc1NC(=O)c1cccc2ccccc12
IC50 [1]: 21 µM | IC50 [2]: 28 µM

O=C(CC1Sc2ccccc2NC1=O)Nc1cccc(C(=O)O)c1 (configuration not stated)
IC50 [1]: 71 µM | IC50 [2]: 79 µM

O=C(N/N=C/c1ccc(/C=N/NC(=O)c2cc(O)cc(O)c2)cc1)c1cc(O)cc(O)c1
IC50 [1]: 56 µM | IC50 [2]: 76 µM

O=C(Nc1ccc(O)c(-c2nc3cc(Cl)ccc3o2)c1)c1cccnc1
IC50 [1]: 10 µM | EC50 ([3]; t cell line): Not Active | IC50 [2]: 61 µM

O=C(N/N=C/c1cc(Br)ccc1O)/C(=C/C=C/c1ccccc1)NC(=O)c1ccccc1
IC50 [1]: 23 µM | IC50 [2]: 90 µM | CC50 (CEM-SS): Toxic

CCSc1nnc(N2C(=O)c3ccc(C(=O)c4ccc(C(=O)O)cc4)cc3C2=O)s1
IC50 [1]: 65 µM | IC50 [2]: 98 µM

Cc1ccc(S(=O)(=O)Nc2ccccc2/N=C/c2sc3ccccc3c2O)cc1
IC50 [1]: 68 µM | IC50 [2]: 88 µM

Cc1ccc(C(=O)N/C(=C/c2ccc(-c3ccc(Cl)cc3Cl)o2)C(=O)NCCCO)cc1
IC50 [1]: 85 µM | IC50 [2]: > 1000 µM

CC(=O)c1cc(C(=O)CC(=O)Nc2ccccc2)sc1Nc1ccccc1
IC50 [1]: > 100 µM | IC50 [2]: > 100 µM

CC(=O)c1cc(C(=O)CC(=O)Nc2cccc([N+](=O)[O-])c2)sc1Nc1ccccc1
IC50 [1]: 29 µM | IC50 [2]: 97 µM

CC(=O)c1cc(C(=O)CC(=O)Nc2ccc([N+](=O)[O-])cc2)sc1Nc1ccccc1
IC50 [1]: 28 µM | IC50 [2]: 80 µM

O=C(CSc1nc(O)cc(CSc2ccc(Cl)cc2)n1)Nc1ccc(Cl)cc1Cl
CC50 (CEM-SS): Toxic

O=C(Cc1ccccc1)Nc1cc(C(=O)O)c(NC(=O)Cc2ccccc2)cc1C(=O)O
IC50 [1]: 7 µM | EC50 ([3]; Human immunodeficiency virus 1, T-cell, read-out: EC50): 104 µM | IC50 [2]: 9 µM | CC50 (CEM-SS): > 400 µM

O=C(/C=C/c1ccco1)NC(=S)Nc1ccccc1O
IC50 [1]: 28 µM | IC50 [2]: 57 µM | CC50 (CEM-SS): Toxic

COC(=O)c1ccc(C(=O)OC)c(NC(=O)c2ccc(C)c([N+](=O)[O-])c2)c1
IC50 [1]: > 100 µM | IC50 [2]: 92 µM

O=C(Nc1ccc(O)c(-c2nc3ccccc3o2)c1)c1cccc2ccccc12
IC50 [1]: 6 µM | IC50 [2]: 14 µM

CCOC(=O)c1c(-c2ccccc2)csc1NC(NC(=O)c1ccco1)C(=O)c1ccc(C)cc1 (configuration not stated)
IC50 [1]: 79 µM | IC50 [2]: > 100 µM

O=C(O)C(Cc1c[nH]c2ccccc12)NS(=O)(=O)c1ccccc1[N+](=O)[O-] (configuration not stated)
IC50 [1]: 56 µM | IC50 [2]: 88 µM

COc1ccc(CCNC(=O)CC(=O)N/N=C/c2ccco2)cc1OC
IC50 [1]: 90 µM | IC50 [2]: > 100 µM | CC50 (CEM-SS): Toxic

O=C(/N=N/c1c(O)[nH]c2ccc(F)cc12)/C(=C/C=C/c1ccccc1)NC(=O)c1ccccc1
IC50 [1]: 38 µM | IC50 [2]: 60 µM | CC50 (CEM-SS): Toxic

O=C(/C=C/c1ccc(-c2ccccc2[N+](=O)[O-])o1)Nc1ccc(O)c(-c2nc3ccccc3o2)c1
IC50 [1]: 63 µM | IC50 [2]: 23 µM

COc1cc(/C=N/NC2=NC(=O)C(CC(=O)Nc3ccc(Cl)c(Cl)c3)S2)ccc1O (configuration not stated)
IC50 [1]: 38 µM | IC50 [2]: 89 µM | CC50 (CEM-SS): Toxic

COc1ccc2oc(=O)c(-c3csc(N/N=C/c4ccccc4O)n3)cc2c1
IC50 [1]: 10 µM | EC50 ([3]; t cell line): Not Active | IC50 [2]: 30 µM

CC(C)Cn1c(=O)c(C(=O)Nc2ccccc2S(N)(=O)=O)c(O)c2ccccc21
IC50 [1]: 16 µM | EC50 ([3]; t cell line): Not Active | IC50 [2]: 40 µM

COc1ccc(C(=O)Nc2ccc(O)c(-c3nc4ccccc4o3)c2)cc1[N+](=O)[O-]
IC50 [1]: 7 µM | IC50 [2]: 6 µM

Cc1[nH]n(-c2ccccc2)c(=O)c1C(c1ccc(O)c(O)c1)c1c(C)n(C)n(-c2ccccc2)c1=O (configuration not stated)
IC50 [1]: 31 µM | IC50 [2]: 89 µM | CC50 (CEM-SS): Toxic
